# Experimental data from different studies.
# Protocols differ between the studies behind these lines.
# VIPR1: Vasoactive intestinal polypeptide receptor 1 (VIPR1, Homo sapiens, UniProt P32241)
# MAOA: Amine oxidase [flavin-containing] A (MAOA, Homo sapiens, UniProt P21397)
# PRMT3: Protein arginine N-methyltransferase 3 (PRMT3, Homo sapiens, UniProt O60678)
# Faah: Fatty-acid amide hydrolase 1 (Faah, Rattus norvegicus, UniProt P97612)
# LDHA: L-lactate dehydrogenase A chain (LDHA, Homo sapiens, UniProt P00338)
# Tspo: Translocator protein (Tspo, Rattus norvegicus, UniProt P16257)
# Rps6ka1: Ribosomal protein S6 kinase alpha-1 (Rps6ka1, Rattus norvegicus, UniProt Q63531)
SMILES,target,assay,setting,inhibition
CCN(CC)c1ccc(C2Nc3ccc(C(=O)c4ccccc4)cc3NC3=C2C(=O)CC(C)(C)C3)cc1 (stereo not drawn),"Alpha-1A adrenergic receptor (ADRA1A, Homo sapiens, UniProt P35348)","ligand displacement, radioligand",10 µM,17%
COc1cc(NC(C)=O)c(Cl)cc1C(=O)Nc1nccs1,VIPR1,cell-free assay,10 µM,-13.5%
CC1=C(C(=O)Nc2ccc([N+](=O)[O-])cc2Cl)Cc2ccccc21,MAOA,"enzyme activity, inhibitor","1 µM, 20 min",-3%
N=C(NCCCSC[C@H]1O[C@@H](n2cnc3c(NCCCc4ccccc4)ncnc32)[C@H](O)[C@@H]1O)NCCc1ccccc1,PRMT3,"enzyme activity, inhibitor, fluorescence",10 µM,1.64%
Cc1ccc2c(ccn2CCC2CCN(C(=O)OC(C(F)(F)F)C(F)(F)F)CC2)c1,Faah,"enzyme activity, inhibitor",10 µM,36%
Nc1ncnc2c1ncn2[C@@H]1O[C@H](CSCCNC(=O)NCc2ccccc2)[C@@H](O)[C@H]1O,PRMT3,"enzyme activity, inhibitor, radiometric",10 µM,> 95%
N=C(NCCCSC[C@H]1O[C@@H](n2cnc3c(NCCCc4ccccc4)ncnc32)[C@H](O)[C@@H]1O)NC1CCCC1,PRMT3,"enzyme activity, inhibitor, fluorescence",10 µM,-23.3%
O=C(Nc1ccc([N+](=O)[O-])cc1Cl)c1ccc2ccccc2c1,MAOA,"enzyme activity, inhibitor","1 µM, 20 min",11%
CCCCNC(=N)NCCCSC[C@H]1O[C@@H](n2cnc3c(NCCCc4ccccc4)ncnc32)[C@H](O)[C@@H]1O,PRMT3,"enzyme activity, inhibitor, fluorescence",10 µM,11.1%
COC(=O)CN=c1scc(-c2ccccc2)n1-c1ccc(C)cc1,LDHA,"enzyme activity, inhibitor, fluorescence","100 µM, pH 7.2",52%
COc1ccc(/C=C/C(=O)N2CCc3ccccc3C2)cc1OC,MAOA,"enzyme activity, inhibitor, fluorescence",62.5 µM,11.3%
COC(=O)CN=c1scc(-c2ccccc2)n1-c1ccccc1C,LDHA,"enzyme activity, inhibitor, fluorescence","100 µM, pH 7.2",43%
O=C(Nc1ccccc1)c1ccccc1O,MAOA,"enzyme activity, inhibitor","1 µM, 20 min",28%
O=C1N=C(N2CCCCN2)S/C1=C\c1ccc(F)cc1O,"Kappa-type opioid receptor (Oprk1, Rattus norvegicus, UniProt P34975)","ligand displacement, radioligand",10 µM,11%
CC[C@H](C)[C@H](NC(=O)[C@H](CCC(N)=O)NC(=O)[C@H](CC(C)C)NC(=O)[C@H](CCSC)NC(=O)[C@H](CCCCN)NC(=O)[C@H](CO)NC(=O)[C@H](CO)NC(=O)[C@H](CCSC)NC(=O)[C@H](CC(C)C)NC(=O)[C@H](CC(N)=O)NC(=O)[C@@H](NC(=O)[C@@H](NC(=O)[C@H](CO)NC(=O)[C@H](CC(C)C)NC(=O)[C@H](CS)NC(=O)[C@H](CCCNC(=N)N)NC(=O)[C@H](CC(=O)O)NC(=O)[C@H](Cc1c[nH]c2ccccc12)NC(=O)[C@H](Cc1ccccc1)NC(=O)[C@H](C)NC(=O)[C@H](CCC(=O)O)NC(=O)[C@@H](N)CCCCN)C(C)C)[C@@H](C)CC)C(=O)N[C@@H](CC(N)=O)C(=O)N[C@@H](C)C(=O)O,"Cyclin-dependent kinase 5, with p25 (CDK5, Homo sapiens, UniProt Q00535)","enzyme activity, inhibitor, radiometric",50 µM,20%
COC(=O)CN=c1scc(-c2ccccc2)n1-c1ccc(OC)cc1,LDHA,"enzyme activity, inhibitor, fluorescence","100 µM, pH 7.2",49%
Oc1cccc(Nc2nc(-c3ccc(F)cc3F)cs2)c1,Tspo,"ligand displacement, radioligand",10 µM,63%
N#Cc1cc(Cn2c(N3CCCC3)nc3ccccc32)ccc1F,Tspo,cell-free assay,10 µM,76.7%
O=C(c1ccc(Cl)cc1)N(Cc1ccccc1)C1CCCCC1,VIPR1,cell-free assay,10 µM,-0.7%
COc1ccc2c(c1)[C@H](NCCC(C)C)C[C@H]2c1ccc(Cl)c(Cl)c1 (relative stereo),"Glutathione reductase, mitochondrial (GSR, Homo sapiens, UniProt P00390)","enzyme activity, inhibitor",25 µM,< 12%
CN(C)C1CCN(CC#Cc2nn(C3CCCC3)c3nc(NCc4ccccc4)ncc23)C1 (stereo not drawn),"Serine/threonine-protein kinase MARK2 (MARK2, Homo sapiens, UniProt Q7KZI7)","enzyme activity, inhibitor, FRET",0.1 µM,4%
O=C(Nc1ccc(OC(F)(F)F)cc1)c1cc(Cl)ccc1O,MAOA,"enzyme activity, inhibitor","1 µM, 20 min",74%
N=C(NCCCSC[C@H]1O[C@@H](n2cnc3c(NCCCc4ccccc4)ncnc32)[C@H](O)[C@@H]1O)NCCCc1ccccc1,PRMT3,"enzyme activity, inhibitor, fluorescence",10 µM,10.4%
COc1cc([N+](=O)[O-])ccc1NC(=O)c1ccccc1O,MAOA,"enzyme activity, inhibitor","1 µM, 20 min",9%
CN1CC(Oc2cnc(C#N)cc2-c2ccn3nc(NC(=O)C4CC4)cc3c2)C1,"Cyclin-dependent kinase-like 4 (CDKL4, Homo sapiens, UniProt Q5MAI5)","enzyme activity, inhibitor",1 µM,-9%
O=C(Nc1cc(Cl)cc(Cl)c1)c1cc(Cl)ccc1O,MAOA,"enzyme activity, inhibitor","1 µM, 20 min",4%
Cc1ccc(Nc2nccc(N(C)c3ccc4c(C)n(C)nc4c3)n2)cc1S(N)(=O)=O,Rps6ka1,"enzyme activity, inhibitor",10 µM,41%
CCCNc1nc2ccccc2n1Cc1ccc(Cl)cc1,Tspo,cell-free assay,10 µM,49.2%
COC(=O)CN=c1scc(-c2ccccc2)n1-c1ccccc1OC,LDHA,"enzyme activity, inhibitor, fluorescence","100 µM, pH 7.2",48%
Cc1cc([N+](=O)[O-])ccc1NC(=O)c1ccc2c(c1)OCO2,MAOA,"enzyme activity, inhibitor","1 µM, 20 min",7%
N=C(NCCCSC[C@H]1O[C@@H](n2cnc3c(NCCCc4ccccc4)ncnc32)[C@H](O)[C@@H]1O)Nc1ccccc1,PRMT3,"enzyme activity, inhibitor, fluorescence",10 µM,4.92%
N#Cc1ccc2c(ccn2CCC2CCN(C(=O)OC(C(F)(F)F)C(F)(F)F)CC2)c1,Faah,"enzyme activity, inhibitor",10 µM,45%
N=C(NCCCSC[C@H]1O[C@@H](n2cnc3c(NCCCc4ccccc4)ncnc32)[C@H](O)[C@@H]1O)NCC1CC1,PRMT3,"enzyme activity, inhibitor, fluorescence",10 µM,-19.4%
N#Cc1ccc(NC(=O)c2ccc(Cl)cc2)cc1,MAOA,"enzyme activity, inhibitor","1 µM, 20 min",72%
CNC(=O)c1cc(Oc2ccc(NC(=O)Nc3ccc(Cl)c(C(F)(F)F)c3)cc2)ccn1,Rps6ka1,"enzyme activity, inhibitor",0.3 µM,11%
N=C(NCCCSC[C@H]1O[C@@H](n2cnc3c(NCCCc4ccccc4)ncnc32)[C@H](O)[C@@H]1O)NC1CC1,PRMT3,"enzyme activity, inhibitor, fluorescence",10 µM,-8.93%
